This passage reports inhibition and IC50 results from ChEMBL document CHEMBL4265907, “Design, synthesis and pharmacological evaluation of N4,N6-disubstituted pyrimidine-4,6-diamine derivatives as potent EGFR inhibitors in non-small cell lung cancer” (Eur J Med Chem, 2018).

The target of assay [1] is Platelet-derived growth factor receptor alpha (Homo sapiens) (UniProt P16234). Briefly: Inhibition of recombinant human GST-tagged PDGFRalpha cytoplasmic domain (550 to 1089 residues) expressed in baculovirus expression system at 1 uM using FAM-labeled peptide as substrate after 10 mins by mobility shift assay relative to control. In short, it runs like this:
(§1)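 Caliper mobility-shift kinase assay. Kinase in kinase base buffer was preincubated with compound for 10 min at room temperature. FAM-labelled peptide and ATP at Km were then added, and the reaction ran at 28 °C until quenched with buffer. Screening concentration was 1 µM. Percent inhibition = (max − conversion)/(max − min) × 100, with DMSO as max and a low control as min.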

Assay [2] has as its target Receptor tyrosine-protein kinase erbB-2 (Homo sapiens) (UniProt P04626). Put plainly: Inhibition of N-terminal His-tagged human HER2 cytoplasmic domain (676 to 1255 residues) expressed in baculovirus expression system at 1 uM using FAM-labeled peptide as substrate after 10 mins by mobility shift assay relative to control. In short, it runs like this:
as §1

Assay [3] concerns the target Receptor tyrosine-protein kinase erbB-4 (Homo sapiens) (UniProt Q15303). Briefly: Inhibition of N-terminal GST-tagged human HER4 cytoplasmic domain (676 to 1308 residues) expressed in baculovirus expression system at 1 uM using FAM-labeled peptide as substrate after 10 mins by mobility shift assay relative to control. The procedure, abridged:
as §1

Assay [4] concerns the target Fibroblast growth factor receptor 2 (Homo sapiens) (UniProt P21802). Put plainly: Inhibition of N-terminal GST-tagged human FGFR2 cytoplasmic domain (399 to 821 residues) expressed in baculovirus expression system at 1 uM using FAM-labeled peptide as substrate after 10 mins by mobility shift assay relative to control. In short, it runs like this: as §1
Assay [5] deals with Tyrosine-protein kinase JAK2 (Homo sapiens) (UniProt O60674). Put plainly: Inhibition of human N-terminal His-tagged JAK2 catalytic domain (826 to 1132 residues) expressed in baculovirus expression system at 1 uM using FAM-labeled peptide as substrate after 10 mins by mobility shift assay relative to control. The procedure, abridged:
as §1

Assay [6] has as its target Insulin-like growth factor 1 receptor (Homo sapiens) (UniProt P08069). Put plainly: Inhibition of human His-tagged IGF1R cytoplasmic domain (960 to 1397 residues) expressed in baculovirus expression system at 1 uM using FAM-labeled peptide as substrate after 10 mins by mobility shift assay relative to control. In short, it runs like this: as §1
For assay [7], the target named is Non-receptor tyrosine-protein kinase TYK2 (Homo sapiens) (UniProt P29597). Put plainly: Inhibition of human N-terminal GST-tagged TYK2 catalytic domain (871 to 1187 residues) expressed in baculovirus expression system at 1 uM using FAM-labeled peptide as substrate after 10 mins by mobility shift assay relative to control. In short, it runs like this:
as §1

The target of assay [8] is Mitogen-activated protein kinase kinase kinase kinase 4 (Homo sapiens) (UniProt O95819). Put plainly: Inhibition of human N-terminal GST-tagged full length MAP4K4 catalytic domain (1 to 328 residues) expressed in baculovirus expression system at 1 uM using FAM-labeled peptide as substrate after 10 mins by mobility shift assay relative to control. The procedure, abridged: as §1

The target in assay [9] is Serine/threonine-protein kinase B-raf (Homo sapiens) (UniProt P15056). Put plainly: Inhibition of recombinant human GST-tagged full length BRAF expressed in baculovirus expression system at 1 uM using FAM-labeled peptide as substrate after 10 mins by mobility shift assay relative to control. The procedure, abridged:
as §1

Assay [10] deals with T1, Inhibitor of nuclear factor kappa-B kinase subunit beta (Homo sapiens) (UniProt O14920).
T1 sequence (whole entry): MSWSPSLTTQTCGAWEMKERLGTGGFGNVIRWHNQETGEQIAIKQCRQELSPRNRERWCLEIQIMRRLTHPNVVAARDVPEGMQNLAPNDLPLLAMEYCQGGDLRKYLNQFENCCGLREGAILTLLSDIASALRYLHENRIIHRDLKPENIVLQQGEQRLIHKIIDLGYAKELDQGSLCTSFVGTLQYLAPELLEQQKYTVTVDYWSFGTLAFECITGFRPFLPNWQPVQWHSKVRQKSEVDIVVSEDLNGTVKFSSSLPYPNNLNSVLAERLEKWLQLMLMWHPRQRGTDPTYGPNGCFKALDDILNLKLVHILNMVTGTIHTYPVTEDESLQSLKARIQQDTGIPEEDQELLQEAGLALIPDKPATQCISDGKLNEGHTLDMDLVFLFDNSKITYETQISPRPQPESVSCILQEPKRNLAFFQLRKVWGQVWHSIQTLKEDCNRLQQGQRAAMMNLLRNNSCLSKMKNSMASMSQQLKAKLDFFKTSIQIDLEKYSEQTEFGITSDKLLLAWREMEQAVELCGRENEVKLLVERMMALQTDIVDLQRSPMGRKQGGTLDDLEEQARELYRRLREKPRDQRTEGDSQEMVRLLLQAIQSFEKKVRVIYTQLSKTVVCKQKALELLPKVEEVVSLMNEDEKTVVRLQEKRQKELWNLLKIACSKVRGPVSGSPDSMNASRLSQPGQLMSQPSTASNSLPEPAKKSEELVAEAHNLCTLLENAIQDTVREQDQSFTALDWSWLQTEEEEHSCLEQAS
Briefly: Inhibition of human N-terminal His-tagged truncated IKKB (1 to 662 residues) expressed in baculovirus expression system at 1 uM using FAM-labeled peptide as substrate after 10 mins by mobility shift assay relative to control. The procedure, abridged: as §1

Assay [11] concerns the target T2, Aurora kinase A (Homo sapiens) (UniProt O14965).
T2 sequence (whole entry): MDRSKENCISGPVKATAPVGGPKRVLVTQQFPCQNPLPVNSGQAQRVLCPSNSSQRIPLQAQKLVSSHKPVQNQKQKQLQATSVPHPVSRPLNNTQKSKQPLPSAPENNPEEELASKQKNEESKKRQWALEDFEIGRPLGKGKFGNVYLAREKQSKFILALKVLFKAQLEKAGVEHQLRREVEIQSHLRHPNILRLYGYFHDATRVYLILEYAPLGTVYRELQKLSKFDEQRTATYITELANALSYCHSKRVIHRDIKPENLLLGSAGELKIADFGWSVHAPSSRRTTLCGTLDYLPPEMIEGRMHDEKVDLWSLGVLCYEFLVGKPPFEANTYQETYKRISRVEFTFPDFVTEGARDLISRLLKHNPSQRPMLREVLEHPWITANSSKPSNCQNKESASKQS
Briefly: Inhibition of human N-terminal GST-tagged AURA (1 to 403 residues) expressed in baculovirus expression system at 1 uM using FAM-labeled peptide as substrate after 10 mins by mobility shift assay relative to control. In short, it runs like this: as §1

Assay [12] concerns BEAS-2B. Put plainly: Cytotoxicity against human BEAS2B cells after 72 hrs by MTT assay. Format: cell-based. The procedure, abridged: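 Cells seeded at 3000/well in growth medium with 10% FBS and left overnight. Treated in triplicate for 72 h at nine concentrations (0.458 to 30,000 nM), with DMSO-only controls. MTT (5 mg/mL) added for the last 4 h, formazan dissolved in DMSO, absorbance read at 490 nm. IC50 from non-linear sigmoidal dose-response fit.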

Assay [13] has as its target Fibroblast growth factor receptor 1 (Homo sapiens) (UniProt P11362). Briefly: Inhibition of N-terminal GST-tagged human FGFR1 cytoplasmic domain (398 to 822 residues) expressed in baculovirus expression system at […] using FAM-labeled peptide as substrate after 10 mins by mobility shift assay relative to control. The procedure, abridged:
as §1

Sequence of Non-receptor tyrosine-protein kinase TYK2 (Homo sapiens) (P29597 whole entry, the tested form may be a part): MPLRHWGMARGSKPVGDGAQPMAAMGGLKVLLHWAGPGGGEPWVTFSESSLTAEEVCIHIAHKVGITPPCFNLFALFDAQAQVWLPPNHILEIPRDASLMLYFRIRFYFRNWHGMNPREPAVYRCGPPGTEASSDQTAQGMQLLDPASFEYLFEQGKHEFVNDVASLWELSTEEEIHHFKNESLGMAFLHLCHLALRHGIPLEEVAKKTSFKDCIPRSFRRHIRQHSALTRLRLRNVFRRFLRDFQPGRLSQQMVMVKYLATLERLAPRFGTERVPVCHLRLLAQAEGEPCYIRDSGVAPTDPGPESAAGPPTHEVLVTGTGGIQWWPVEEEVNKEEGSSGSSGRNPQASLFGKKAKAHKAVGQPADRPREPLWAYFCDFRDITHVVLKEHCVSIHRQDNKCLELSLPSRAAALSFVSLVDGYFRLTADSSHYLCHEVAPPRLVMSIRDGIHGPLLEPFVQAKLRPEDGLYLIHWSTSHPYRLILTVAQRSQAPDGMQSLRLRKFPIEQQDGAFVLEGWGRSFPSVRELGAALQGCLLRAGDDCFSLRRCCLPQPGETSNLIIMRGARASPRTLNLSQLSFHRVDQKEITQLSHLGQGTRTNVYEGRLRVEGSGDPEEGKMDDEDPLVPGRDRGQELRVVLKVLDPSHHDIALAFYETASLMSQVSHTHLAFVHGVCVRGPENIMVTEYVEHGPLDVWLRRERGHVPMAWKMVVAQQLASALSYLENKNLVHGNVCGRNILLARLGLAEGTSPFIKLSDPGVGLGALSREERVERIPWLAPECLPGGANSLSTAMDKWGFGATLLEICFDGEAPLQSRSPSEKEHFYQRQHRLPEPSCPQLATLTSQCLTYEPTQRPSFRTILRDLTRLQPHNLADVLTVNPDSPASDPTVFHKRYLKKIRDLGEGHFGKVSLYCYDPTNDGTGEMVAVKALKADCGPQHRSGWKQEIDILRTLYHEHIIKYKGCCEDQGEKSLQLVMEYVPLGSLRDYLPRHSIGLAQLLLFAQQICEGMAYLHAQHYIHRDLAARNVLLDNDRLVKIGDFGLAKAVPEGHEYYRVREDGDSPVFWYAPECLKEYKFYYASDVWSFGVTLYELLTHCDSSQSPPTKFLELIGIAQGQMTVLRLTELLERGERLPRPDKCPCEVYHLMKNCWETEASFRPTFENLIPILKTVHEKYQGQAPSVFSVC
Sequence of Tyrosine-protein kinase JAK2 (Homo sapiens) (O60674 whole entry, the tested form may be a part): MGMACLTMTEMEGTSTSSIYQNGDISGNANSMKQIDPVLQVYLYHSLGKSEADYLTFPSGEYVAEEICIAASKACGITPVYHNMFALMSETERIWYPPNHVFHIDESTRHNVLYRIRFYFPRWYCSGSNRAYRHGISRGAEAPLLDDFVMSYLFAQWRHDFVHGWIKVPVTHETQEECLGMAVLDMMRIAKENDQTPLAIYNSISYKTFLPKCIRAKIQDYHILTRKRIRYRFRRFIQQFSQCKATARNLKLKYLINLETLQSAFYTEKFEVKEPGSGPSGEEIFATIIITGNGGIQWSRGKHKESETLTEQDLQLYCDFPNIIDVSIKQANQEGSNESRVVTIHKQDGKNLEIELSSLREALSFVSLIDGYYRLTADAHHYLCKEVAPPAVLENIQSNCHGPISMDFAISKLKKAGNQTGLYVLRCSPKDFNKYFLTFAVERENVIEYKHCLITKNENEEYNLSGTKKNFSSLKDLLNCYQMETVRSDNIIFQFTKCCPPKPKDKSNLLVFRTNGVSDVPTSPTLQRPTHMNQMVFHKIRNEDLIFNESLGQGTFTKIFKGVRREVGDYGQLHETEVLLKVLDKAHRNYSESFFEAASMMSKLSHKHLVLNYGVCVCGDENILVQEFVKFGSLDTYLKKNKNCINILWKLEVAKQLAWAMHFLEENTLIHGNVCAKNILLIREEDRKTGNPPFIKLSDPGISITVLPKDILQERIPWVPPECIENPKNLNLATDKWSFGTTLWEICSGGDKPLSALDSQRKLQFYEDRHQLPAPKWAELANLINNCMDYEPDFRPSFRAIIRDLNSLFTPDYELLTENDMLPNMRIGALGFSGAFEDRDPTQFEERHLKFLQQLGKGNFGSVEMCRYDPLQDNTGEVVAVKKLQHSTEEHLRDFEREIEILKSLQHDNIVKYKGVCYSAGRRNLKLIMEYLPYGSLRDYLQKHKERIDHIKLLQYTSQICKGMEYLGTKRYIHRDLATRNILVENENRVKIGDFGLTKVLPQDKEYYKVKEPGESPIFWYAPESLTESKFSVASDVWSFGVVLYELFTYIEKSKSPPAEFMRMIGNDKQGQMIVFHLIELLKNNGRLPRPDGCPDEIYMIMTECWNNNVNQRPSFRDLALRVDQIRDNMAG
Sequence of Receptor tyrosine-protein kinase erbB-2 (Homo sapiens) (P04626 whole entry, the tested form may be a part): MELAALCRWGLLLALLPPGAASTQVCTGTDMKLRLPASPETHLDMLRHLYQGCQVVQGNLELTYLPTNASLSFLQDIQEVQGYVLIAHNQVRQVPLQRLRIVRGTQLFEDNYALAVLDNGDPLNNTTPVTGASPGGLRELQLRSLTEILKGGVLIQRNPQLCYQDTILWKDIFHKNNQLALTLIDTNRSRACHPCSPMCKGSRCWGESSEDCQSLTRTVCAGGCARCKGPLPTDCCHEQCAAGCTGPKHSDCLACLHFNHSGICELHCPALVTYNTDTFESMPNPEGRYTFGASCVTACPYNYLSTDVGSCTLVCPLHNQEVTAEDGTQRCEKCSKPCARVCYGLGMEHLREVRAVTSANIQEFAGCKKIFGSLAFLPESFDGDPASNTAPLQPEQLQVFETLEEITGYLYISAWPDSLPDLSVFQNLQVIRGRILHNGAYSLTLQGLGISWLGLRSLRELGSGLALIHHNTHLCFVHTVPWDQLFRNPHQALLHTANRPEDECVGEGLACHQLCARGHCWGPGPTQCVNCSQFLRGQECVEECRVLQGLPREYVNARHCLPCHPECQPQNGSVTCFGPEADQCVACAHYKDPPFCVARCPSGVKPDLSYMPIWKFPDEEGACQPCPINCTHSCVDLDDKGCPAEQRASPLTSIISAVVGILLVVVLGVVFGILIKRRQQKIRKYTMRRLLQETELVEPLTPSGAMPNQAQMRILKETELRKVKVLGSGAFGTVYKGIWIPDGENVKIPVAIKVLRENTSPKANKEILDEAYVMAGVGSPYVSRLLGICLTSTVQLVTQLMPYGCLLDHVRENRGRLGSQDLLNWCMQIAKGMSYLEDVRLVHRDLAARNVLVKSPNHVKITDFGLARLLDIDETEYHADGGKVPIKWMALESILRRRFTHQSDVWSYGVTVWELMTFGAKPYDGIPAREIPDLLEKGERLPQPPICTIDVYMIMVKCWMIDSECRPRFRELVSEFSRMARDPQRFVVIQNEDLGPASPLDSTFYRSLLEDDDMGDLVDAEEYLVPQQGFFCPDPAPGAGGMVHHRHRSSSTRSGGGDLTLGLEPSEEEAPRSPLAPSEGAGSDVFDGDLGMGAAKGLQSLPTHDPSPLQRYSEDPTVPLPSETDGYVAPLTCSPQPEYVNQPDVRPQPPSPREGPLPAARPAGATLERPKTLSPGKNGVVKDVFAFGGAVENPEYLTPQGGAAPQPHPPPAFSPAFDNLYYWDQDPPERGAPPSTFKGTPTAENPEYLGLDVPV
Sequence of Mitogen-activated protein kinase kinase kinase kinase 4 (Homo sapiens) (O95819 2-1239 limits assumed): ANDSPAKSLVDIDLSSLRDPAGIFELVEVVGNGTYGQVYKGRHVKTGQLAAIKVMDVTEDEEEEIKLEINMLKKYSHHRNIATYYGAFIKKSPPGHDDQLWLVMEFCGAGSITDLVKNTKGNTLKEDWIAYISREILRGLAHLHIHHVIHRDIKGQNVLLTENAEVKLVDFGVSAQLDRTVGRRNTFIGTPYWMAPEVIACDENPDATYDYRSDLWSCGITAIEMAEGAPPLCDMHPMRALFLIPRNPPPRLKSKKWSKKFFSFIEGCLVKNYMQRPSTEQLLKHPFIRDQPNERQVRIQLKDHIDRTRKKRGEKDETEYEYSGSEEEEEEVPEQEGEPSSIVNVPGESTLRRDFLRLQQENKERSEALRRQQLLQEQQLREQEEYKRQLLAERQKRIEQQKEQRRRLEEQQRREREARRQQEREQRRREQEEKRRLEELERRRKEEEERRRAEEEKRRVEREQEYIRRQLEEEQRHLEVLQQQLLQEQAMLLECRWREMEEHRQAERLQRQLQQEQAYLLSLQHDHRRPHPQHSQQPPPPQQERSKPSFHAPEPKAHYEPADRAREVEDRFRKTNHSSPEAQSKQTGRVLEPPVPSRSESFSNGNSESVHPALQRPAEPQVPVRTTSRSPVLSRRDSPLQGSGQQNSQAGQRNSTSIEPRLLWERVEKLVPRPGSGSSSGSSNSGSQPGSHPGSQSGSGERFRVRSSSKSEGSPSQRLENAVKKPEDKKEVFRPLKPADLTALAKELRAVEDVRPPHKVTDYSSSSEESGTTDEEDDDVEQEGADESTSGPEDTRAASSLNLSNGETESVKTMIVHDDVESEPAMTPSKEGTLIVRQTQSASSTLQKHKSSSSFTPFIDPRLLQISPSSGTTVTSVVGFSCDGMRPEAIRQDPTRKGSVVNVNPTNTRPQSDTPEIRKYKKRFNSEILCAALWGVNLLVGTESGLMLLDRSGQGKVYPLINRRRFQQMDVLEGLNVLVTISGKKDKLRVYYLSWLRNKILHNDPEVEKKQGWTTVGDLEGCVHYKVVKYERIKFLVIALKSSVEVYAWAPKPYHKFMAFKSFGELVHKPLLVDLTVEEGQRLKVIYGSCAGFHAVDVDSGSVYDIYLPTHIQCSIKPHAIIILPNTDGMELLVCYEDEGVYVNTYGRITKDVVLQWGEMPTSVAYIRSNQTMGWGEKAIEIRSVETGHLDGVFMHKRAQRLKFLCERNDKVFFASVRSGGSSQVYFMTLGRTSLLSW

For `COc1ccc(Nc2cc(NC(=O)c3ccccc3)ncn2)cc1`, the inhibition is 21.7% in [1]; 55.8% in assay [2]; 71.4% in assay [3]; 8.3% in assay [4]; -4.2% in [5]; 5.3% in assay [6]. Also, the inhibition is -7.9% in [7]; 44.8% in [8]; 16.6% in assay [9]; 3.5% in [10]; 2.6% in [11]; 2.8% in assay [13]. The same molecule came in with a concentration for half-maximal inhibition (IC50) in [12] of 18.5 µM.
For the molecule `O=C(O)CCCC(=O)Nc1cc(N2CCOCC2)ncn1`, the inhibition is 9.2% in assay [1]; -1.5% in assay [2]; 8.3% in assay [3]; 5.9% in [4]; 0.2% in assay [5]; 4% in assay [6]. For the same molecule, the inhibition in assay [7] is 2.5%; in assay [8] it was 21.6%; in assay [9], 16.7%; in [10], -3.2%; in assay [11] it was 49%. In [12], this molecule yielded an IC50 of 17.9 µM.
As for `CCOC(=O)c1ccc(Nc2cc(NC(=O)CCCC(=O)O)ncn2)cc1`, the inhibition in assay [1] stood at 4.7%; in assay [2], 4.9%; in assay [3] it was 27.1%; in assay [4], 7.2%; in assay [5] it was 4.2%; in assay [6], 9.2%. Also, the inhibition in assay [7] is -1.4%; in assay [8], 56.3%; in [9], 12.7%; in [10], 1.2%; in assay [11], 17.3%; in assay [13] it was -5.3%.
For the molecule `COc1cccc(Nc2cc(Nc3cc(OC)ccc3OC)ncn2)c1`, the inhibition in assay [1] was 26.9%; in assay [2], -4.2%; in assay [3], 11.3%; in assay [4] it was 9.8%; in assay [5], 0.7%; in assay [6] it was 6.3%. Besides, the inhibition was 0% in [7]; 53.5% in [8]; 47.5% in assay [9]; -2.1% in assay [10]; 52.3% in assay [11]; -9.3% in assay [13]. Besides, half-maximal inhibition in [12] (IC50) required 21.4 µM.
Regarding `O=C(O)CCCC(=O)Nc1cc(Nc2cccc(Cl)c2)ncn1`, the inhibition was 43% in assay [1]; 57.3% in assay [2]; 88.6% in [3]; 16.5% in [4]; 12.7% in assay [5]; 13.2% in assay [6]. Moreover, the inhibition was -0.6% in assay [7]; 78.2% in assay [8]; 79.3% in [9]; 1.1% in assay [10]; 8.7% in assay [11]; -8.8% in assay [13]. Also, the IC50 in assay [12] worked out at 18 µM.
Turning to `COc1cccc(Nc2cc(NC(=O)CCCC(=O)O)ncn2)c1`, the inhibition in assay [1] was 8%; in assay [2] it was -1.9%; in assay [3], 21.7%; in [4] it was 21.4%; in assay [5], 17.7%; in assay [6], 10.1%. In addition, the inhibition in [7] was -4.4%; in assay [8] it was 13.5%; in [9] it was 11.3%; in assay [10], 13.3%; in assay [11], 19.8%; in assay [13], -5.5%.
